Laboratory results reported in publication PMC3077087 (Cancer research, 2011).

Assays:
RIP-Tag2 tumors [1] = assay: Intratumoral hemorrhage; type: in vivo, mice; settings: 4 days after cessation of OSI-930
How it was run: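 Regrowth design in 10-week-old RIP-Tag2 mice: OSI-930 for 7 days, then vehicle, test compound or rapamycin for 4 days; vehicle-only arm runs 11 days. Perfusion-fixed tumors cut at 60–80 µm. Erythrocytes immunostained; area density from fluorescence images at empirical threshold 30–50. Values are SEM of 3–8 mice per group; ANOVA with Fisher PLSD.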

RIP-Tag2 tumors [2] = assay: RIP-Tag2 tumor vascularity; type: in vivo, mice
How it was run: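 RIP-Tag2 mice, 9–10 weeks old, dosed up to 7 days. Vehicle (Labrafil or water); test compound 75 mg/kg BID by gavage; OSI-930 200 mg/kg QD by gavage; rapamycin 20 mg/kg QD ip. Perfusion-fixed, 60–80 µm sections stained for CD31 and basement membrane. Area density at threshold 30–50; empty sleeves scored. SEM of 3–8 mice per group; ANOVA/Fisher PLSD.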

RIP-Tag2 tumors [3] = assay: Vascular regrowth after cessation of OSI-930 in RIP-Tag2 tumors; type: in vivo, mice
GEO colorectal xenograft [4] = assay: GEO xenograft pharmacodynamics; type: in vivo, mice; settings: GEO xenografts, 12 days
How it was run: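 GEO cells implanted s.c. in right flank of nu/nu CD-1 mice and dosed for 12 days. Tumors collected 2, 8 and 24 h post-dose and snap frozen. Phospho- and total 4E-BP1 (37/46), Akt (473), S6 (235/236) quantified by Western blot; n=2.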

RET = RET (Homo sapiens, UniProt P07949); assay: Panel of 98 purified protein kinases: RET; type: biochemical; settings: 98 purified protein kinases panel, data not shown
GEO colorectal xenograft [5] = assay: GEO xenograft tumor growth; type: in vivo, mice; settings: GEO xenografts, compared with rapamycin
PI3Kδ = PI3Kδ (Homo sapiens, UniProt O00329); assay: Panel of 98 purified protein kinases: PI3Kδ; type: biochemical; settings: 98 purified protein kinases panel, data not shown
mTOR = mTOR (Homo sapiens, UniProt P42345); assay: Panel of 98 purified protein kinases: mTOR; type: biochemical; settings: 98 purified protein kinases panel
PDK1 = target: T1, PDK1 (Homo sapiens, UniProt O15530); assay: Activity against PDK1; type: biochemical
T1 sequence (O15530 1-556): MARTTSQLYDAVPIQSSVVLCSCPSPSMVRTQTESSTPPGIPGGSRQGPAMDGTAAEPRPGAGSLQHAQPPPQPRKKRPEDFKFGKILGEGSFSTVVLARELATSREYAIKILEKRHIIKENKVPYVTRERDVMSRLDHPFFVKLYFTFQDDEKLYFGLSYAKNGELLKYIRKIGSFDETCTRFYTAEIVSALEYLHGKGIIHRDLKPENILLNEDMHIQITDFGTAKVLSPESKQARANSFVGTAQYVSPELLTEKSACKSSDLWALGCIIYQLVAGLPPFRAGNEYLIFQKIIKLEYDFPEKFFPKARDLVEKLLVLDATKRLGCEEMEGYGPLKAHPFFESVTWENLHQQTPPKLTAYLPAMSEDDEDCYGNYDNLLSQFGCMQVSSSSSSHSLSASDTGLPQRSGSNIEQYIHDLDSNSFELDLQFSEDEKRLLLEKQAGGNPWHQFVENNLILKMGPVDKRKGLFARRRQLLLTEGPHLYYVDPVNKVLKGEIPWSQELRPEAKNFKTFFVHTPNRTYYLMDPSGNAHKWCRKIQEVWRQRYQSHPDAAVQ

PI3Kγ = PI3Kγ (Homo sapiens, UniProt P48736); assay: Panel of 98 purified protein kinases: PI3Kγ; type: biochemical; settings: 98 purified protein kinases panel, data not shown
[6] = tested on: mTORC1 and mTORC2 signaling; assay: In vitro mTORC1/mTORC2 signaling; type: cell-based; settings: for Akt phosphorylation at mTORC2-specific Ser473 site: Supplemental Figure 1A
PIP5Kγ = PIP5Kγ (Homo sapiens, UniProt O60331); assay: Panel of 98 purified protein kinases: PIP5Kγ; type: biochemical; settings: 98 purified protein kinases panel, data not shown
[7] = tested on: RIP-Tag2 pancreatic neuroendocrine tumors; assay: Signaling, proliferation and apoptosis in RIP-Tag2 tumors, single agents; type: in vivo, mice; settings: for Akt and 4E-BP1 phosphorylation: 7-day treatment
How it was run: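 RIP-Tag2 mice (9–10 weeks) treated 7 days: test compound 75 mg/kg BID gavage, rapamycin 20 mg/kg QD ip, or vehicle. Perfusion-fixed tumor sections (60–80 µm) immunostained for phospho-S6K, phospho-Akt and phospho-4E-BP1 with CD31, plus phospho-histone H3 and activated caspase-3. Examined by fluorescence/confocal microscopy and quantified. SEM of 3–8 mice per group; ANOVA with Fisher PLSD.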

RIP-Tag2 tumors [8] = assay: VEGF in RIP-Tag2 tumor lysates, multiplex antibody array; type: in vivo, mice; settings: for VEGF-B expression: data not shown
How it was run: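 Tumors from RIP-Tag2 mice given vehicle, test compound or rapamycin. Tumor lysates run on mouse angiogenesis antibody arrays per manufacturer's directions. VEGF signal read as pixel density. SEM of 3–8 mice per group; ANOVA with Fisher PLSD.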

JNK3 = JNK3 (Homo sapiens, UniProt P53779); assay: Panel of 98 purified protein kinases: JNK3; type: biochemical; settings: 98 purified protein kinases panel, data not shown
MEK2 = MEK2 (Homo sapiens, UniProt P36507); assay: Panel of 98 purified protein kinases: MEK2; type: biochemical; settings: 98 purified protein kinases panel, data not shown
Sequence of MEK2 (P36507 whole entry, species assumed): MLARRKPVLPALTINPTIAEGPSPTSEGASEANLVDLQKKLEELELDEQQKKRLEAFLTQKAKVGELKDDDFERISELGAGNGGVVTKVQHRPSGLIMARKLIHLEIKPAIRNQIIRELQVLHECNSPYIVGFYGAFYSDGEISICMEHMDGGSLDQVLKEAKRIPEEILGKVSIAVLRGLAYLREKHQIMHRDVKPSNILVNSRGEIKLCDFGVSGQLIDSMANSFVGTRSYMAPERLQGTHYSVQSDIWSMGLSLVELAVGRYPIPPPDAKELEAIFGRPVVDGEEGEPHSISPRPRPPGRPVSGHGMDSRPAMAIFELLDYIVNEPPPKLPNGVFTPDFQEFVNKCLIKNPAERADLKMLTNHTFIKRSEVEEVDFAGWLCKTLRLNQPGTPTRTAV

Sequence of PI3Kδ (O00329 whole entry, species assumed): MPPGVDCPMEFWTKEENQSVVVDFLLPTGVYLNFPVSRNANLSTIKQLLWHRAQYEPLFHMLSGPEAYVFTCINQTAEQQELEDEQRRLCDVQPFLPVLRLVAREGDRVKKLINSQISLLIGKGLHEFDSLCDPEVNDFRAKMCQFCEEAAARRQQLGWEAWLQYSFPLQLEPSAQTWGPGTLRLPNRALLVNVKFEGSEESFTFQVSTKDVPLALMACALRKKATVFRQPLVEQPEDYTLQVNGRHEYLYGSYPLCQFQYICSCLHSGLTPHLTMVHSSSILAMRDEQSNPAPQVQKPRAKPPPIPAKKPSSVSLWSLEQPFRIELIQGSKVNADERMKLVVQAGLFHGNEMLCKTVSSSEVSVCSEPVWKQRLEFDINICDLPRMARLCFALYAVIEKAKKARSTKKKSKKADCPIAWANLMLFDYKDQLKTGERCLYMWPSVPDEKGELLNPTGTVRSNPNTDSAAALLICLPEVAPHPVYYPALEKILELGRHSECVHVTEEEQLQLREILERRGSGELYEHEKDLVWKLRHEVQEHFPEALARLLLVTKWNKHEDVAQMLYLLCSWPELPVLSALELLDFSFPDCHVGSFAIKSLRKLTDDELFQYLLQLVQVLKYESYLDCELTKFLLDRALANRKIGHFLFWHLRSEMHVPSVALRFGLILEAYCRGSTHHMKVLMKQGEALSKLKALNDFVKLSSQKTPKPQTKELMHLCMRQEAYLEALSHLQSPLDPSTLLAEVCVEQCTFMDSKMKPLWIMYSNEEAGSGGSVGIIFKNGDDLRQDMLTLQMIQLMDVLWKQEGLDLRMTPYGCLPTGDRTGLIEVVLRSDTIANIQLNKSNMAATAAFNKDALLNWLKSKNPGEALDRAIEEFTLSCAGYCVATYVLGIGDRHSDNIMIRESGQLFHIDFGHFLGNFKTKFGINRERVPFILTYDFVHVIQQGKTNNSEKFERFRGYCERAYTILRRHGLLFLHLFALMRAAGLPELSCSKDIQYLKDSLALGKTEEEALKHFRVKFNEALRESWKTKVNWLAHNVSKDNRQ
Sequence of PI3Kδ (P27986 whole entry partner, species assumed): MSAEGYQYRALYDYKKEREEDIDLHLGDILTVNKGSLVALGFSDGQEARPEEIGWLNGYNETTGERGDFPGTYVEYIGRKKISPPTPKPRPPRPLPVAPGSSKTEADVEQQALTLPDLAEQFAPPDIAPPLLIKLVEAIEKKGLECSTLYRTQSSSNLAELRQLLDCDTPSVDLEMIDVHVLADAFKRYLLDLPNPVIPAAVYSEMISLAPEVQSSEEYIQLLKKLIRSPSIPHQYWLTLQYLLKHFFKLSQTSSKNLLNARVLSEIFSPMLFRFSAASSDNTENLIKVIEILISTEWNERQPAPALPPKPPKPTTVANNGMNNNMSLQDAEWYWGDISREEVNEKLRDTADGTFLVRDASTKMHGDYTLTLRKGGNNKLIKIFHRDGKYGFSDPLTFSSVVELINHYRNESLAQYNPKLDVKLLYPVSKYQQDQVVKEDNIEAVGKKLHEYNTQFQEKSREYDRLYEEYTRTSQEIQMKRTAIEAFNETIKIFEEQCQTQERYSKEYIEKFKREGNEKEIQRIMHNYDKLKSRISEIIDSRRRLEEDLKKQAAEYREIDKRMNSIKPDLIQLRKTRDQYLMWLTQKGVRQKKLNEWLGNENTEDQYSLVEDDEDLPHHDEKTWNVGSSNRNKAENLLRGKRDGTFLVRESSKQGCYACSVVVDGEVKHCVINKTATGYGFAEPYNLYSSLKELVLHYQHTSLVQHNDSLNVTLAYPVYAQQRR
Sequence of PI3Kγ (P48736 whole entry, species assumed): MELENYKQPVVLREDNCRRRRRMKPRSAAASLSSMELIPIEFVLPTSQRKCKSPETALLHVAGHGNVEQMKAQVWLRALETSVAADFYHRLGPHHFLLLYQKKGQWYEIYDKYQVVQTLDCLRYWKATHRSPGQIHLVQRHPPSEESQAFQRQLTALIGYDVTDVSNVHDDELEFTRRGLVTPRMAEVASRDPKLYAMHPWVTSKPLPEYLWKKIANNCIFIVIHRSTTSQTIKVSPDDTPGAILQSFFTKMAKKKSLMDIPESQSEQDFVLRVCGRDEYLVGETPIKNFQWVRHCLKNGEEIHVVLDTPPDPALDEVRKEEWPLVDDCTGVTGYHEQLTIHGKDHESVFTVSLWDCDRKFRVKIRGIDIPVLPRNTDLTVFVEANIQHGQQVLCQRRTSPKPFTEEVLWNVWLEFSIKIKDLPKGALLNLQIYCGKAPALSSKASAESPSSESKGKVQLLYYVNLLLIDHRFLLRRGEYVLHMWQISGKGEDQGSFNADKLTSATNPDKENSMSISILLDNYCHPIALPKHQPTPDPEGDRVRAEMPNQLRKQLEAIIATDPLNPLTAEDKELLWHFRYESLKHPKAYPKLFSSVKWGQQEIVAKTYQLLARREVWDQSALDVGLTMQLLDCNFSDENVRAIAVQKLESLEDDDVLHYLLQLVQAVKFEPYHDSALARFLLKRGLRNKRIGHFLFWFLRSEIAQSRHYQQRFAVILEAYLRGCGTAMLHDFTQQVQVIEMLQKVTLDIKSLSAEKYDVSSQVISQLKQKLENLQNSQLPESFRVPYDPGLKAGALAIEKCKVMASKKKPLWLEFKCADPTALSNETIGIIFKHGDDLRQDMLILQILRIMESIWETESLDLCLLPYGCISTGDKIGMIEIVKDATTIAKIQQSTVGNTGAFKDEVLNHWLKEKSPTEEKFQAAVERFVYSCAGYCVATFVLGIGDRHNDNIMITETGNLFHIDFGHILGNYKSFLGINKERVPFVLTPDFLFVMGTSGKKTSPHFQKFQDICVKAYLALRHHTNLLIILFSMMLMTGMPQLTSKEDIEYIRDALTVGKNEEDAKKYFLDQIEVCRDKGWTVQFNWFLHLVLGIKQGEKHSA
Sequence of RET (P07949 29-1114, species assumed): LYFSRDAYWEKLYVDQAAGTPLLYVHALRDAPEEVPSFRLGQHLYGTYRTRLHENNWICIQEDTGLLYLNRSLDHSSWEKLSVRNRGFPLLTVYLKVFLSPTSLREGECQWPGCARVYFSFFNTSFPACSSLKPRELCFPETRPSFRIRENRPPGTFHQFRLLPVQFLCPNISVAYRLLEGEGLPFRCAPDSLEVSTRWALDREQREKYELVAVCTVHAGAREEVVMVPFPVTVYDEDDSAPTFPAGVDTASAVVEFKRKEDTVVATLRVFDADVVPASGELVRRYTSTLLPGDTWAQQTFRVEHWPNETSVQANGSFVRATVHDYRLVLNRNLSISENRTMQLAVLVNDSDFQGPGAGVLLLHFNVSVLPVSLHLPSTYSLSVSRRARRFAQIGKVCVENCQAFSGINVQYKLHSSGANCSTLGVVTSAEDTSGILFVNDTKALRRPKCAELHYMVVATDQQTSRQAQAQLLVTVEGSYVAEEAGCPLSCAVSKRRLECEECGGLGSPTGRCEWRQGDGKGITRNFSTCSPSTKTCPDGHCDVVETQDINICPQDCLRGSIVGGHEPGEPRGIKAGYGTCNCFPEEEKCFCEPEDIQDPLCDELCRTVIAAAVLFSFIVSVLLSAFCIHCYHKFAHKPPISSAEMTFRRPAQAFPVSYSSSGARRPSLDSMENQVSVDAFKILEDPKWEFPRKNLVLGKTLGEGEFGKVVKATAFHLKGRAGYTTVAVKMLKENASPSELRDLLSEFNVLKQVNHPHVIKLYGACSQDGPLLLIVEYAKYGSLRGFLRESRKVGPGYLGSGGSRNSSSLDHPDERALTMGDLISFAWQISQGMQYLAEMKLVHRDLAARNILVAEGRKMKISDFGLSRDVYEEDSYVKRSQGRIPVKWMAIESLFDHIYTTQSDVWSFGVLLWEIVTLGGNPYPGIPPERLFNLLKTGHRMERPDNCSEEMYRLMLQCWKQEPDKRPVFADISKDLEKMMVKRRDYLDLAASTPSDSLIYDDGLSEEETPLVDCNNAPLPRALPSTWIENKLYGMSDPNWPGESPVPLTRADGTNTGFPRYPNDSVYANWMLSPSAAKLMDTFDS
Sequence of PIP5Kγ (O60331 whole entry): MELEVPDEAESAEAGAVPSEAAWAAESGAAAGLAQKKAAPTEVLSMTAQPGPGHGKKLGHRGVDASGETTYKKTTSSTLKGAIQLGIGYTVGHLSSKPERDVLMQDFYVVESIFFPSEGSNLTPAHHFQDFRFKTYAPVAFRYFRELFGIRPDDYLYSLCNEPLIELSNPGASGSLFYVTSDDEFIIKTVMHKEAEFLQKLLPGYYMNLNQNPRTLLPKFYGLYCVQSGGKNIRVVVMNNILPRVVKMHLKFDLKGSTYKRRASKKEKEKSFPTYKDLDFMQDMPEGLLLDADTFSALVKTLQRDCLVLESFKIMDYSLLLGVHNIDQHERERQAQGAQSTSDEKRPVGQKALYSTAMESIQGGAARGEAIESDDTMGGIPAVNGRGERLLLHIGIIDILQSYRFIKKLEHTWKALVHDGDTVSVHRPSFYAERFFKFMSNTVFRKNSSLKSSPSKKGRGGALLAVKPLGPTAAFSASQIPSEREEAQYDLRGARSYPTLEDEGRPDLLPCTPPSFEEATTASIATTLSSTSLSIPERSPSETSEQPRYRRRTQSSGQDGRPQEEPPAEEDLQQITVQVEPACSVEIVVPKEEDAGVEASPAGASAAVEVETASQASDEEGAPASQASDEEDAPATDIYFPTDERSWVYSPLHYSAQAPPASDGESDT

Compound | empty basement membrane sleeves (vessel regression) (RIP-Tag2 tumors [2]; RIP-Tag2, 7 days) | inhibition of RET (RET) | tumor growth (GEO colorectal xenograft [5]) | inhibition of PI3Kδ (PI3Kδ) | inhibition of mTOR (mTOR) | activity against PDK1 (PDK1) | inhibition of PI3Kγ (PI3Kγ) | 4E-BP1 phosphorylation at Ser37/46 [6] | Akt phosphorylation at mTORC2-specific Ser473 site [6] | Akt and 4E-BP1 phosphorylation [7] | VEGF-B expression (RIP-Tag2 tumors [8]) | further results
O=C(Nc1ccc(OC(F)(F)F)cc1)c1sccc1NCc1ccnc2ccccc12 [OSI-930] | numerous |  |  |  |  |  |  |  |  |  |  | TER-119 levels, difference from baseline (RIP-Tag2 tumors [1]): ≤ 28%; decrease in vessel density (RIP-Tag2 tumors [3]; OSI-930 7 days, then vehicle 4 days after cessation): 18%; reduction of tumor vascularity (RIP-Tag2 tumors [3]; regrowth study, OSI-930 for 7 days): 63%
COc1cccc2cc(-c3nc([C@H]4CC[C@H](C(=O)O)CC4)n4ncnc(N)c34)[nH]c12 [OSI-027] |  | greater than 90% | slowed tumor growth more than did rapamycin | greater than 90% | fully inhibited | inactive | greater than 90% | inhibited | dose-dependently attenuated |  |  | 4E-BP1, Akt, and S6 phosphorylation (GEO colorectal xenograft [4]; 65 mg/kg, after 2 hours): decreased; inhibition of PIP5Kγ (PIP5Kγ): significantly inhibited
CO[C@H]1C[C@@H]2CC[C@@H](C)[C@@](O)(O2)C(=O)C(=O)N2CCCC[C@H]2C(=O)O[C@H]([C@H](C)C[C@@H]2CC[C@@H](O)[C@H](OC)C2)CC(=O)[C@H](C)/C=C(\C)[C@@H](O)[C@@H](OC)C(=O)[C@H](C)C[C@H](C)/C=C/C=C/C=C/1C [rapamycin, reference compound] | not apparent |  |  |  |  |  |  | failed to inhibit | failed to inhibit | not observed | unchanged | phospho-S6 and phospho-4E-BP1 (GEO colorectal xenograft [4]; 20 mg/kg): inhibited; phopsho-S6K relative to control [7]: inhibited; reduction of VEGF-A (densitometric analysis) (RIP-Tag2 tumors [8]): no significant reduction; S6Kinase and its substrate S6 [6]: inhibited; reduction of tumor vascularity (CD31) compared to baseline (RIP-Tag2 tumors [2]; RIP-Tag2, 7 days): not significantly reduced
Nc1nccn2c1c(-c1cc3cccc(Cl)c3[nH]1)nc2[C@H]1CC[C@H](C(=O)O)CC1 [OXA-01] | not apparent | greater than 90% | slowed tumor growth more than did rapamycin | greater than 90% | fully inhibited | inactive | greater than 90% | inhibited | dose-dependently attenuated | decreased | unchanged | apoptosis measured by activated-caspase-3 ([7]; 7 days): increased; cellular proliferation determined by phospho-histone H3 ([7]; 7 days): decreased; inhibition of JNK3 (JNK3): inhibited; inhibition of MEK2 (MEK2): inhibited; reduction of tumor vascularity (CD31) (RIP-Tag2 tumors [2]; RIP-Tag2, at 1, 2, or 4 days): not detectably reduced; decrease in tumor vessel regrowth (RIP-Tag2 tumors [3]; named drug for 1 day after withdrawal of OSI-930, data not shown): no significant decrease
